beta cell repl – MIN6 beta-cell proliferation induction. proliferation, % at 10 µM. MIN6 cells proliferation, ATPlite luminescence, 48 h; cells starved in 0.2% serum; 100% = growth in 10% serum. AID 2380. 0.29% of 330,000 active;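 active = compounds whose signal lies at least 3.5 SD above the mean of all wells on their plate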;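 note: 0% = DMSO-treated cells in low-serum medium and 100% = 10% serum control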
T cruzi inh – T. cruzi replication inhibition; T. cruzi beta-gal in NIH3T3, luminescence, 90 h; inhibition, % (concentration not given with the values); 1.4% of 300,000 active; AID 1885;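 active = mean inhibition across valid replicates above about 55%, limit read from the data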;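 note: signal also drops with host cell toxicity which is not excluded here; 0% = plate median of DMSO wells and 100% = zero luminescence signal; higher percent means less beta-gal luminescence so fewer parasites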
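System: mouse NIH/3T3 fibroblasts infected with β-gal-expressing T. cruzi Tulahuen C4 / Input: NIH/3T3 cells, 5,000 per well / Buffer or medium: Low-serum DMEM with 2% FBS / Probe or stimulus: 5000 reporter trypomastigotes per well / Schedule: ≥90 h infection period, 3 h prior cell attachment / Measured by: GalScreen luminescence, 60 min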
Rev-erbA mod – modulators of human Rev-erb alpha DNA binding; P20393; Rev-erbα–FITC-DNA binding, fluorescence polarization, 90 min; activity, % at 10 µM; 0.79% of 370,000 active;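 active = activity above about 14%, limit read from the data; passing the limit was not always enough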;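 note: 0% = DMSO wells with 35 nM protein and 100% = DMSO wells with 750 nM protein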
Target sequence (P20393 whole entry, looked up): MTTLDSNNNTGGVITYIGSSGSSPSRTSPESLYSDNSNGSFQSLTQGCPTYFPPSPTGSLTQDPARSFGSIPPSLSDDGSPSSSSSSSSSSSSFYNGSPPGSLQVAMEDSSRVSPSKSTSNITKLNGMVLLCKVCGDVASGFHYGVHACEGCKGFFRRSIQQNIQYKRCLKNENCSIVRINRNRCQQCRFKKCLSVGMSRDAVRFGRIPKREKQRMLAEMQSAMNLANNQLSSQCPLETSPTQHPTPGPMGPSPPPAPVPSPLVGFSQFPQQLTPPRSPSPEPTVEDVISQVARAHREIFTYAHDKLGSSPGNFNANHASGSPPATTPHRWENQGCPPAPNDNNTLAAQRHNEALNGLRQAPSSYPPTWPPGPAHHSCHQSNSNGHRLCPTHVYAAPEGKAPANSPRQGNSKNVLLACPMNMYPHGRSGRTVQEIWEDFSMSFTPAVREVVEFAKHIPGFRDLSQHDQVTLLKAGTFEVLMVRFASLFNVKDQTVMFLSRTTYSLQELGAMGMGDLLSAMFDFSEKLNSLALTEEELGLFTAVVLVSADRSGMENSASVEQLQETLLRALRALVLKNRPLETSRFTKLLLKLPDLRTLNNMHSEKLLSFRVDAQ
PG9 binder – PG9 antibody binding by small molecule; inhibition, % at 6.7 µM; TR-FRET gp120-PG9 antibody binding; 0.43% of 360,000 active; AID 624416; in the data active = inhibition above about 8.5%
hiPSC survival – enhancers of human iPSC single-cell survival. hiPSC single-cell survival, ATPlite luminescence; 100% = ROCK inhibitor wells, 0% = DMSO. survival enhancement, % at 20 µM. 0.044% of 360,000 active. AID 602274; in the data active = survival enhancement above about 18%;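 note: cells exposed to compounds for 16 hours before the ATP read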
H9c2 TAG inh – inhibitors of triacylglycerol accumulation | H9c2 cells, Nile Red lipid (TAG) fluorescence; cells loaded with 200 µM oleic acid | inhibition, % at 12.5 µM | 0.66% of 230,000 active | AID 651582;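 active = pattern-corrected inhibition of lipid staining of at least 50% with the nuclear-stain viability signal not falling by more than 50%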;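 note: 0% = DMSO wells and 100% = triacsin C control wells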
Active calls of the source: *; x = no result shown. Hits are enriched below; roughly 2.9% of the tested compounds scored in any of these assays.

SMILES | beta cell repl | T cruzi inh | Rev-erbA mod | PG9 binder | hiPSC survival | H9c2 TAG inh
N#Cc1cccc(NC(=O)CNC(=O)Cc2ccccc2)c1 | -1.1 | -2.7 | -7.3 | -1.9 | -0.2 | x
COc1ccc(CN(C(=O)c2ccc(-c3ccccc3)[nH]2)C(C(=O)NC(C)(C)C)c2ccncc2)cc1 (centres undefined) | -5.3 | 58.5* | -2.8 | 0.4 | -0.8 | 13.5
O=C(CN1CC[n+]2c(-c3cccs3)csc21)c1ccc(Br)cc1 | -5.7 | 60.0* | 0.1 | -2.7 | -1.1 | -5.9
CCOC(=O)c1sc(=NC(=O)c2ccco2)n(C)c1C | -0.8 | x | 1.1 | 1.3 | -0.8 | -5.3
O=C(O)C1=C[C@H](c2coc3ccccc3c2=O)C[C@H](OCc2ccc(CO)cc2)O1 | 3.6 | -5.0 | -1.6 | 0.2 | -3.6 | 10.7
CC(C)(C)c1cc(CCC(=O)NNC(=S)NC(=O)c2ccccc2)cc(C(C)(C)C)c1O | -5.9 | 59.4* | x | x | 6.1 | 17.5
Cc1nn(CC(N)=O)c(=O)c2ccccc12 | 0.0 | 57.8* | 0.3 | -0.2 | -0.4 | x
COc1ccc(C(C(=O)NC2CCCC2)N(C(=O)c2snc(-c3ccc(F)cc3)c2N)c2ccc(F)cc2)cc1 (centres undefined) | -6.0 | 29.4 | -7.8 | 2.6 | -2.6 | x
CC1CCCC(C)N1S(=O)(=O)c1ccc(S(=O)(=O)NCCc2ccncc2)cc1 (centres undefined) | 0.3 | 56.7* | -1.9 | 3.1 | -0.1 | x
COC(=O)[C@@H]1CC[C@H](C)[C@@H](c2ccc(C)cc2)N1C(=O)c1ccc(/C=N/O[C@@H](C)c2cn([C@H](CO)Cc3ccccc3)nn2)cc1 | -7.9 | 61.8* | x | x | x | x
CCOC(=O)c1c(NC(=O)CSc2nnc3c(n2)[nH]c2ccccc23)sc2c1CCN(C)C2 | -3.7 | 77.3* | -27.5 | 0.8 | -1.0 | 5.2
CN(C)CCCN(C(=O)c1cc2cc([N+](=O)[O-])ccc2s1)c1nc2cc3c(cc2s1)OCCO3 | -7.4 | 63.0* | -6.0 | -1.2 | -0.5 | 45.1
COc1ccc(CC(=O)NCC2CCCN(Cc3cc(OC)cc(OC)c3)C2)cc1 (centres undefined) | -2.0 | 57.7* | 5.9 | -0.7 | 1.3 | x
CCN1C(=O)[C@H]2[C@@H](c3ccc(C(F)(F)F)cc3)N[C@]3(CCCN(Cc4ccc(F)cc4)C3=O)[C@H]2C1=O | x | x | 4.6 | 0.0 | 4.9 | -2.9
CCC(c1nnnn1C(C)(C)C)N(Cc1cccs1)Cc1cc2cc(C)c(C)cc2n2nnnc12 (centres undefined) | -2.4 | 55.6* | x | x | x | x
CNC[C@H]1Oc2c(NC(=O)c3ccc(-c4nccs4)cc3)cccc2C(=O)N([C@@H](C)CO)C[C@@H]1C | 5.1 | x | -3.6 | 1.7 | 3.4 | x
COc1ccc(C2CC(c3ccccc3)=NN2c2ccc(S(N)(=O)=O)cc2)cc1 (centres undefined) | -5.2 | 56.9* | -5.7 | 1.9 | 0.9 | 20.5
COc1ccc(C(=O)Cn2nc(CNc3ccc(Br)cc3)[n+]3c2CCCCC3)cc1 | -5.6 | 59.1* | -2.7 | 0.3 | -0.4 | -2.3
CC(C)(CN1CCN(C(c2ccccc2)c2ccccc2)CC1)NS(=O)(=O)c1ccccc1 | -6.0 | 62.3* | -4.3 | -0.8 | -0.3 | -14.8
COc1ccc(N2C(=O)CC(Sc3nccc(C)n3)C2=O)c(OC)c1 (centres undefined) | x | x | 2.5 | -0.4 | 27.5* | 10.1
O=C(c1ccc(Cl)cc1)c1c[nH]c(C(=O)C(Cl)(Cl)Cl)c1 | -1.4 | -14.4 | 0.4 | 0.6 | -5.3 | 0.6
CCN(CCCC(=O)c1ccc(F)cc1)CCc1ccccc1 | -0.9 | 58.4* | 6.3 | -4.0 | -0.6 | x
O=C(NNC(=O)c1cccnc1SCc1cccc([N+](=O)[O-])c1)c1ccccn1 | 0.0 | 65.4* | -3.8 | -0.1 | -1.8 | x
O=C(CSc1nnc(-c2ccccn2)n1-c1ccccc1)c1ccc2c(c1)OCO2 | x | x | -1.4 | x | x | x
CCC1SC2=NC(C)=C(C(=O)OCCOC)C(/C=C/c3ccccc3OC)N2C1=O (centres undefined) | -3.2 | 2.3 | 0.3 | -0.7 | -1.7 | 24.5
SMILES | beta cell repl | T cruzi inh | Rev-erbA mod | PG9 binder | hiPSC survival | H9c2 TAG inh
COc1ccccc1-n1nc(C)c(-c2ccccc2)c1N | 2.0 | -11.7 | -1.7 | 0.8 | 0.4 | -1.2
COc1ccc(CNC(=O)c2c(O)c3cc(OC)c(OC)cc3[nH]c2=O)cc1OC | -2.5 | -0.2 | 12.3 | 1.5 | 0.1 | 13.1
CCOC(=O)c1c(NC(=O)CN(C)C)sc(C(=O)N(CC)CC)c1C | 1.0 | 12.9 | 1.4 | -1.8 | -0.8 | 10.1
O=C(Nc1cccc(Cl)c1)c1nc[nH]c1C(=O)NCCN(CCNC(=O)c1[nH]cnc1C(=O)Nc1cccc(Cl)c1)CCNC(=O)c1[nH]cnc1C(=O)Nc1cccc(Cl)c1 | -5.4 | x | 0.1 | -1.0 | -3.6 | 74.6*
CCOC(=O)N1CCN(c2cc(N3CCN(CC)CC3)c(F)cc2[N+](=O)[O-])CC1C (centres undefined) | -1.3 | 60.2* | 6.3 | -2.2 | -2.5 | x
Cc1ccc2nc(N(CCCN(C)C)C(=O)c3ccco3)sc2c1 | -1.9 | 55.8* | -2.9 | 1.6 | -0.2 | 3.4
Cn1c2ccc(F)cc2c2nnc(SCC(=O)Nc3cccc(O)c3)nc21 | -3.1 | -4.0 | 7.2 | 2.8 | -0.6 | x
Cc1cc(Cl)c(OCCCN(C)C)c(Br)c1 | -1.5 | 52.0 | -0.2 | 0.0 | -0.9 | 1.1
CCn1c(NC(=O)c2ccccc2)nc2ccccc21 | 2.4 | -16.7 | 0.5 | -0.9 | -0.4 | -7.6
CCOC(=O)C1=C(c2ccccc2)Nc2ncnn2C1c1ccc(OC)c(OC)c1OC (centres undefined) | -1.1 | 55.9* | 0.3 | -0.4 | 4.4 | x
Cc1ccc(-c2nn(-c3cc(N4CCNCC4)ccc3[N+](=O)[O-])c(=O)c3ccccc23)cc1 | -6.1 | 73.3* | 1.8 | 0.4 | -5.8 | 31.3
CN(C)Cc1nc2ccccc2c(=O)n1Cc1nc(-c2cc3ccccc3o2)cs1 | -2.9 | 64.8* | -4.7 | -0.3 | 1.6 | -26.3
COc1ccc(NC(=O)c2[nH]c(C)c(C(C)=O)c2C)cc1Cl | 1.8 | -6.6 | 5.7 | -0.6 | 0.0 | 3.7
CCOC(=O)c1c(C)nc2sc3c(=O)n(-c4ccc(OC)cc4)nnc3c2c1-c1ccc(OC)cc1 | -1.0 | 33.0 | 1.0 | 1.8 | 4.5 | -16.4
CCCc1nc(-c2cc3ccc(C)cc3[nH]c2=O)no1 | 0.6 | -0.5 | -3.1 | -2.0 | 2.3 | 2.3
CCOC(=O)C1(C(F)(F)F)N=C(C(F)(F)F)Nc2ccc(F)cc21 (centres undefined) | 0.0 | -16.0 | 0.3 | -1.8 | -1.3 | x
Cc1ccc(C(=O)N/C(=C\c2ccc(-c3ccc(Cl)cc3)o2)C(=O)NCCCN(C)C)cc1 | -5.5 | 55.7* | 0.8 | -3.0 | -1.5 | x
COc1ccc2nc3cc(Cl)ccc3c(Nc3ccc(O)c(CN4CCN(C)CC4)c3)c2c1 | x | x | 5.2 | -20.2 | -2.3 | 54.4*
CC1CC(C)CN(C(=O)c2ccc(S(=O)(=O)N3CCCCC3)cc2)C1 (centres undefined) | -2.6 | 6.9 | -1.4 | 0.2 | -0.4 | 21.1
CCOC(=O)CN(C)Cc1cn[nH]c1-c1ccc2cc(OC)ccc2c1 | -2.9 | -5.9 | -3.5 | -2.1 | 0.5 | 2.1
Cc1cc(=O)oc2c(C)c(OCC(=O)N3CC[C@@]4(O)CCCC[C@H]4C3)ccc12 | -1.6 | 0.6 | 0.0 | 2.5 | -0.3 | x
O=C(Nc1cccc(NC(=O)c2ccc(-c3cccc(Br)c3)o2)c1)c1ccco1 | -4.0 | 54.6* | -1.1 | -0.6 | 0.0 | x

Screening data as filed in PubChem BioAssay.
